# Insulin prom act: TRM-6 insulin promoter activation. TRM-6 cells, insulin promoter eGFP reporter, imaging; plate-scaled: unstimulated 0, stimulated control 100. activation, % at 2 µM. 130,000 tested, 0.81% active. AID 1296;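 active = activation at 2 µM above a set limit, confirmed on inspection of the cell images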;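 also: share of cells whose green reporter signal exceeds an intensity cutoff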
#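 System – human fetal islet-derived TRM-6 cells with tamoxifen-inducible insulin promoter–eGFP reporter · Amount – 1,000 cells per well · Schedule – overnight tamoxifen, then two-day compound incubation at 37 °C · Detection – high-content imaging of fixed cells with Hoechst nuclear stain · Read-out – percent cells above green-intensity threshold, converted to percent activation versus plate controls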
# Numbers without * were called inactive. The full list was thinned out, with hits kept by preference.
SMILES,Insulin prom act
NC(=O)[C@@H]1CCCNc2c(I)cc([N+](=O)[O-])cc2C(=O)N[C@@H](Cc2ccccc2)C(=O)N[C@@H](Cc2cnc[nH]2)C(=O)N1,285*
CN(C)CCCN(C(=O)c1ccco1)c1nc2ccc(Cl)cc2s1,0
O=S(=O)(Nc1ccc(N2CCCCC2)cc1)c1ccc(F)c(F)c1,-6
CCCc1ccc(C(C)NC(=O)c2cnccn2)cc1 (stereo not drawn),9
Cc1ccc(CN2CCN(Cc3cnc(N4CCOCC4)s3)CC2CCO)o1 (stereo not drawn),6
COc1ccc(OC)c(N(CC(N)=O)S(=O)(=O)c2ccc(OC)c(OC)c2)c1,-3
O=C(Nc1nccs1)c1cccc(S(=O)(=O)N2CCCCC2)c1,182
CSc1nn2c(C)c(C)c(C)nc2c1C#N,322*
COC(=O)C1=C(C)NC(=S)NC1c1ccco1 (stereo not drawn),-6
O=C(COc1ccc([N+](=O)[O-])cc1)Nc1ccncc1,-6
O=C(Nc1cccc(-c2nc3cccnc3s2)c1)c1ccco1,481*
CC(C)n1nnnc1SCC(=O)NCCc1ccccc1,75*
COc1ccc([N+](=O)[O-])cc1NC(=O)CSc1nc(C)c(C)c(C)n1,-3
COc1ccccc1NS(=O)(=O)c1ccc(N/N=C(\C)C(C)C)c([N+](=O)[O-])c1,-9
COc1ccc(CCNC(=O)CN2CCN(c3cccc(C(F)(F)F)c3)CC2)cc1,-1
COc1ccc(OC)c2sc(N(CCN(C)C)C(=O)c3cc(Cl)sc3Cl)nc12,283*
CN(C)CCNC(=O)c1cccc(S(=O)(=O)Nc2ccccc2F)c1,6
CC(C)OC(=O)CN1C(=O)S/C(=C/c2ccc(N3CCCCC3)o2)C1=O,170*
CCN1CCCC1CNCC(O)COc1ccc(C(C)(C)C)cc1C (stereo not drawn),0
CCOc1ccccc1C(=O)n1nc(C)cc1C,3
Nc1c(C(=O)NCc2ccccc2)sc2nc(N3CCOCC3)c3c(c12)CCCC3,8
COc1cc2c3c(c1OC)C1(C=CC(=NNC(N)=O)C=C1)CC3N(C(C)=O)CC2 (stereo not drawn),-4
O=c1cc(-c2ccccc2)nc(N2CCN(Cc3ccc4c(c3)OCO4)CC2)[nH]1,730*
CN(Cc1ccccc1F)c1nc(-c2cccs2)nc2ccccc12,3
COc1cccc(C(C(=O)NC2CCCC2)N(Cc2ccccc2OC)C(=O)c2ccco2)c1 (stereo not drawn),214
SMILES,Insulin prom act
CCCCN(CCCC)NC(=O)c1ccccc1,-7
COc1ccc(OC)c(CNC(=O)C2CCN(S(C)(=O)=O)CC2)c1,146
COc1cc(OC)nc(NC2OC(=O)c3ccccc32)n1 (stereo not drawn),-47
C=CCN1C(=O)C(CC(=O)Nc2ccccc2)N(Cc2ccccn2)C1=S (stereo not drawn),0
CCCCN1C(=O)/C(=C/C=C2/CC(C)(C)CN2C)SC1=S,270*
Cc1ccc(/C=C/C(=O)OCc2nc(N)nc(Nc3ccccc3C)n2)o1,0
O=C(Nc1ccc([N+](=O)[O-])cn1)C1CC2CCC1C2 (stereo not drawn),-69
Clc1ccccc1-c1nnc2sc(-c3cccs3)nn12,0
CCCCNC(=O)C1CCCN1C(=O)NC1CCCCC1 (stereo not drawn),179
CCN(CC)C(=O)c1ccc(S(=O)(=O)NCc2cccnc2)cc1,-3
Cc1cc(NC(=O)C2CCCCC2)ccc1NC(=O)c1ccccc1Cl,0
O=C(NCCCl)C1Cc2c(ccc3ccccc23)O1 (stereo not drawn),3
COCCNC(=O)CN(C(=O)CCC(=O)Nc1ccccn1)c1ccccc1F,7
O=C(Nc1ccc(N2CCN(c3ccccc3)CC2)c(F)c1)C1CC1,-87
Cc1nn(C)c(Cl)c1C(=O)NCC(=O)NCc1ccccc1,0
Oc1ccc(-c2csc(-c3ccccc3)n2)cc1O,7
COc1ccc(S(=O)(=O)N2CC3CCCN3c3ccc(C(F)(F)F)cc32)cc1 (stereo not drawn),4
Cc1ccc2cc(C(=O)O)c(C)nc2c1,3
O=C(Nc1ccccc1)c1ccncc1,-6
Cc1cccc(-c2nsc(SCC(=O)NCC3CCCO3)n2)c1 (stereo not drawn),9
COP(C)(=O)c1c(C)nn(-c2ccccc2)c1C (stereo not drawn),84*
OC(c1ccccc1)(c1ccc(F)cc1)C(c1ccccc1)N1CCOCC1 (stereo not drawn),-3
CCc1ccccc1N(CC(=O)NCc1ccco1)C(=O)c1snc(C(N)=O)c1N,164*
N#CCC(=N)N1CCN(c2ccccc2Cl)CC1,177*
CCCC(=O)C1=C(O)C(C(=O)OC)C(C)(C)CC1=NC(C)C (stereo not drawn),480*
SMILES,Insulin prom act
O=C(O)C1C2C=CC3(CN(Cc4ccncc4)C(=O)C13)O2 (stereo not drawn),-3
CC(C)NC(=O)NC(=O)COc1ccc(Br)cc1Br,5
O=C(Nc1ccnc(-c2ccncc2)n1)c1ccc(F)cc1,340*
CC(=O)Nc1ccc(-c2csc(NCc3ccco3)n2)cc1,3
CC(=O)c1c(C(C)=O)c(C)n(C2CCCCC2)c1C,3
CCC(=O)NNc1nc2c(Cl)cccc2s1,5
Cc1ccccc1C(=O)NNC(=O)/C=C/c1ccccc1,-6
COc1ccc(CCCC(=O)Nc2ccc(F)cc2)cc1,8
Cn1cc(Br)c(C(=O)N2CCc3ccccc32)n1,0
N#C/C(=C/c1cn(CC(=O)O)c2ccccc12)c1ccc(F)cc1,-3
Cc1ccccc1N1C(=O)C(Oc2ccc(Cl)cc2)C1CNC(C)(C)C (stereo not drawn),0
O=C(CCCOc1ccc(Cl)cc1)Nc1cccc(C(=O)O)c1,6
C=CCc1ccccc1OCCOc1ccc([N+](=O)[O-])cc1/C=N/NC(N)=O,0
C/C=C/C(=O)N1c2ccccc2C(C)=CC1(C)C,0
O=[N+]([O-])c1cc(C(F)(F)F)ccc1N1CCN(S(=O)(=O)c2ccc3c(c2)CCCC3)CC1,0
COC(=O)c1cc(C(=O)c2ccc(C(C)(C)C)cc2)c[nH]1,0
COc1ccc(OC)c(NC(=O)C2CCCN(S(=O)(=O)c3cccc4nsnc34)C2)c1 (stereo not drawn),0
COCC(=O)OCC(=O)Nc1cc([N+](=O)[O-])ccc1Cl,733*
O=C(Cn1c(-c2cscn2)nc2ccccc21)Nc1ccccc1F,0
CCn1c(Cc2ccccc2)nnc1SCC(=O)Nc1ccc2c(c1)OCCO2,6
Cc1ccc(C2C3CSCC=C3C(C#N)=C(N)C2(C#N)C#N)cc1 (stereo not drawn),-4
COc1cc2c3nnc(-c4ccccc4)c-3cn(Cc3ccccc3F)c2cc1OC,525*
Cc1nc(SCCOc2ccccc2F)[nH]c(=O)c1Cc1ccccc1,0
Cn1c(=O)oc2cc(S(=O)(=O)NCCC(=O)N3CCc4ccccc4C3)ccc21,8
CC(C)NC(=O)c1cc2ccccc2o1,-27
CCc1nnc(NC(=O)CSc2nc(-c3ccc(OC)cc3)ns2)s1,-25
O=C(Nc1ccccc1)Nc1cccc(Cl)c1Cl,-8
Cc1ccc(S(=O)(=O)N2CCN(C(=O)CN3CCOCC3)C2C(C)C)cc1 (stereo not drawn),500*

# Screens deposited in PubChem BioAssay by Columbia University Molecular Screening Center.
